Data published in ChEMBL document CHEMBL1154157, “Synthesis, structure and structure-activity relationship analysis of 3-tert-butoxycarbonyl-2-arylthiazolidine-4-carboxylic acid derivatives as potential antibacterial agents” (Eur J Med Chem, 2009).
≈ marks a conversion by molar mass, not a printed value.

Tests used:
Assay type in all cases: functional, organism-based
Escherichia coli = test: Antibacterial activity against Escherichia coli ATCC 35218 after 24 hrs by MTT method; conditions: ATCC 35218, 24 h
Outline: (§1)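 Broth assay in Mueller-Hinton liquid medium. Compounds dissolved in DMSO (stock 50 μg/mL) and serially diluted into the medium. Inoculum approx. 10^5 cfu/mL, incubated 37 °C for 24 h. Afterwards MTT (2 mg/mL in 0.01 mol/L PBS, pH 7.4) added, 4-5 h at room temperature. Dye extracted with isopropanol containing 5% 1 mol/L HCl for 12 h, OD read at 570 nm. IC50 derived colorimetrically.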

Staphylococcus aureus = test: Antibacterial activity against Staphylococcus aureus ATCC 6538 after 24 hrs by MTT method; conditions: ATCC 6538, 24 h; outline: as §1
Bacillus subtilis = test: Antibacterial activity against Bacillus subtilis ATCC 6633 after 24 hrs by MTT method; conditions: ATCC 6633, 24 h; outline: as §1
Pseudomonas aeruginosa = test: Antibacterial activity against Pseudomonas aeruginosa ATCC 13525 after 24 hrs by MTT method; conditions: ATCC 13525, 24 h; outline: as §1

SMILES	IC50 (Escherichia coli) [µg/mL]	IC50 (Staphylococcus aureus) [µg/mL]	IC50 (Bacillus subtilis) [µg/mL]	IC50 (Pseudomonas aeruginosa) [µg/mL]
O=C(O)[C@@H]1CSC(c2ccccc2)N1 (mixture of isomers)	25	12.5	3.12	> 50
O=C(O)[C@@H]1CSC(c2cc(Cl)ccc2O)N1 (mixture of isomers)	12.5	6.25	12.5	3.12
CC(C)(C)OC(=O)N1C(c2cc(Cl)ccc2O)SC[C@H]1C(=O)O (mixture of isomers)	1.56	1.56	1.56	0.39
CC(C)(C)OC(=O)N1C(c2ccc(O)cc2)SC[C@H]1C(=O)O (mixture of isomers)	0.78	3.12	0.39	0.39
CC(C)(C)OC(=O)N1C(c2cc(Br)ccc2O)SC[C@H]1C(=O)O (mixture of isomers)	1.56	1.56	1.56	0.78
CC(C)(C)OC(=O)N1C(c2cc(C(C)(C)C)c(O)c(C(C)(C)C)c2)SC[C@H]1C(=O)O (mixture of isomers)	0.69	1.56	0.39	0.39
O=C(O)[C@@H]1CSC(c2cc(Br)ccc2O)N1 (mixture of isomers)	25	12.5	12.5	6.25
COc1ccc(C2SC[C@@H](C(=O)O)N2C(=O)OC(C)(C)C)cc1 (mixture of isomers)	0.78	1.56	3.12	0.39
O=C(O)[C@@H]1CSC(c2cc(F)ccc2O)N1 (mixture of isomers)	12.5	6.25	3.12	1.56
CC(C)(C)OC(=O)N1C(c2ccc(Br)cc2)SC[C@H]1C(=O)O (mixture of isomers)	0.39	3.12	3.12	0.39
CC(C)(C)OC(=O)N1C(c2cc(F)ccc2O)SC[C@H]1C(=O)O (mixture of isomers)	0.78	0.39	0.39	0.195
CC(C)(C)c1cc(C2N[C@H](C(=O)O)CS2)cc(C(C)(C)C)c1O (mixture of isomers)	25	12.5	25	25
CC(C)(C)OC(=O)N1C(c2ccccc2)SC[C@H]1C(=O)O (mixture of isomers)	0.39	0.78	3.12	0.78
COc1ccc(C2N[C@H](C(=O)O)CS2)cc1 (mixture of isomers)	> 50	25	12.5	> 50
CC(C)(C)OC(=O)N1C(c2cc(Br)cc(Br)c2O)SC[C@H]1C(=O)O (mixture of isomers)	0.78	1.56	3.12	0.39
O=C(O)[C@@H]1CSC(c2ccc(O)cc2)N1 (mixture of isomers)	> 50	> 50	25	25
O=C(O)[C@@H]1CSC(c2cc(Br)cc(Br)c2O)N1 (mixture of isomers)	12.5	> 50	12.5	25
NC[C@H]1O[C@H](O[C@H]2[C@H](O)[C@@H](O[C@H]3O[C@H](CO)[C@@H](O)[C@H](N)[C@H]3O)[C@H](N)C[C@@H]2N)[C@H](N)[C@@H](O)[C@@H]1O [BEKANAMYCIN]	3.12 (≈ 6.46 µM)	1.56 (≈ 3.23 µM)	0.39 (≈ 0.807 µM)	3.12 (≈ 6.46 µM)
CC1(C)S[C@@H]2[C@H](NC(=O)Cc3ccccc3)C(=O)N2[C@H]1C(=O)O [PENICILLIN G]	6.25 (≈ 18.7 µM)	1.56 (≈ 4.67 µM)	1.56 (≈ 4.67 µM)	6.25 (≈ 18.7 µM)
